pIC50: −log10 of the molar value. Calls of active or inactive are those of the source.
Tests used:
HT-29 [1] = assay: Inhibition of TNF-alpha-induced NFkappaB activation expressed in human HT-29 cells coexpressing hrGFP at 50 uM after 24 hrs by propidium iodide staining-based flow cytometric analysis relative to control; type: cell-based
In short: (§1)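 HT-29 cells stably expressing NF-κB-driven hrGFP given compound (DMSO <0.5%) for 2 h at the maximum non-cytotoxic concentration, then TNF-α at 3 ng/mL final for 18–24 h. Cells trypsinised and stained with propidium iodide; 5000 events gated on FSC/SSC. The %GFP-positive among PI-excluding live cells is normalised to TNF-α/DMSO control, ± SD.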

[2] = Cytotoxicity against human HT-29 cells expressing NF-kappaB-hrGFP assessed as highest non-cytotoxic dose for 100% cell survival after 24 hrs by MTT assay; type: cell-based; conditions: read-out: Activity
In short: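 HT-29 cells stably carrying pNF-κB-hrGFP, seeded at 0.5 × 10^6/mL in DMEM with 10% FBS, grown 24 h at 37 °C, 5% CO2. Compounds added in DMSO (<0.5% v/v final) at 12.5–400 µM for 24 h. Viability by MTT reduction (2 h), formazan dissolved in DMSO/glycine buffer, read at 560 nm.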

[3] = Cytotoxicity against mouse […] cells after 48 hrs by MTT assay; type: cell-based
In short: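 J774 macrophages in DMEM (4 mM L-glutamine, 10% heat-inactivated FBS) were seeded at 1 × 10^5 cells/well and grown for 48 h at 37 °C, 5% CO2. They were then exposed to compounds at 25–400 µM for 48 h. MTT (0.1 mg/mL final) was added for 3 h, formazan was dissolved in DMSO/glycine buffer pH 10.5, and absorbance was read at 560 nm to give an IC50.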

HT-29 [4] = assay: Pro-inflammatory activity in NFkappaB-GFP transfected human HT-29 cells at 25 to 400 uM after 24 hrs by propidium iodide staining-based flow cytometric analysis; type: ADME, cell-based; conditions: ht-29, 24 h
In short: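 Reporter HT-29-NF-κB-hrGFP cells given compound alone, without TNF-α, for 18–24 h at 37 °C after the same 2 h pre-incubation. GFP-positive live (propidium iodide-excluding) cells counted by flow cytometry; IL-8 in supernatant measured by bead-based flow cytometry.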

HT-29 [5] = assay: Inhibition of NF-kappaB activation expressed in human HT-29 cells assessed as inhibition of TNFalpha-stimulated IL8 release at 50 uM after 24 hrs by flow cytometric analysis relative to control; type: cell-based
In short: (§2)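 Reporter HT-29-NF-κB-hrGFP cells pretreated 2 h with compound (DMSO <0.5%) at the highest concentration with 100% survival, then stimulated with TNF-α (3 ng/mL final) for 18–24 h at 37 °C. IL-8 in clarified supernatant measured by flow cytometric bead assay (500 events). Expressed as % of TNF-α/DMSO control ± SD; thalidomide as reference.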

Glycine max = assay: Inhibition of soybean lipoxygenase using arachidonic acid as substrate at 50 uM
In short: (§3)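 Soybean 15-lipoxygenase kit assay, arachidonic acid substrate, H2O2 as lipoxygenating agent in 0.1 M Tris-HCl pH 7.4. Single-point screen at 50 µM. IC50 found by varying concentration over 10–100 µM. Quercetin at 4 µM as positive control; duplicate means; Student t-test.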

[6] = Inhibition of soybean lipoxygenase using arachidonic acid as substrate; parameters: species or system Glycine max; in short: as §3
[7] = Induction of NO release in 0.1 M Tris-HCl and 0.1 mM DTPA at pH 8.3 measured for 20 mins in presence of cysteine; type: physicochemical; conditions: buffer, pH 8.3, 20 min
In short: (§4)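 Electrochemical NO detection with an ISO-NOP sensor. Compounds in DMSO added to 0.1 M Tris-HCl, 0.1 mM DTPA at pH 7.4 or 8.3. Cysteine (300 or 100 µM) added and NO recorded for 20 min at 25 or 37 °C; compound:Cys ratio 1:1 at 25 °C, with 3:1 and 37 °C runs also made.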

HT-29 [8] = assay: Inhibition of TNFalpha-induced NF-kappaB activation expressed in human HT-29 cells coexpressing hrGFP at 200 uM after 24 hrs by propidium iodide staining-based flow cytometric analysis relative to control; type: cell-based; in short: as §1
HT-29 [9] = assay: Inhibition of TNFalpha-induced NF-kappaB activation expressed in human HT-29 cells coexpressing hrGFP at 100 uM after 24 hrs by propidium iodide staining-based flow cytometric analysis relative to control; type: cell-based; in short: as §1
[10] = Solubility of the compound in soybean lipoxygenase assay buffer at pH 7.4 at >50 uM; type: physicochemical
HT-29 [11] = assay: Inhibition of NF-kappaB activation expressed in human HT-29 cells assessed as inhibition of TNFalpha-stimulated IL8 release at 100 uM after 24 hrs by flow cytometric analysis relative to control; type: cell-based; in short: as §2
Mus musculus [12] = assay: Analgesic activity in albino mouse assessed as inhibition of acetic acid-induced abdominal constriction at 100 umol/kg, po administered 1 hr before acetic acid challenge measured after 60 mins relative to control; type: functional; conditions: Abdomen
In short: (§5)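 Albino mice of both sexes (18–23 g) were dosed orally as a suspension in 5% arabic gum in saline, with vehicle controls. After 1 h they received 0.6% acetic acid ip (0.1 mL/10 g). Constrictions were counted for 20 min starting 10 min after injection. Data are % inhibition vs vehicle, mean ± SEM, Student t-test.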

Rattus norvegicus [13] = assay: Antiinflammatory activity in albino rat assessed as inhibition of carrageenan-induced paw edema at 100 umol/kg, po administered 1 hr before carrageenan challenge measured after 3 hrs by plethysmometric analysis relative to control; type: functional
In short: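 Albino rats of both sexes (150–200 g) were dosed orally as a suspension in 1% Tween 80 in saline, with vehicle controls. After 1 h, 0.1 mL 1% carrageenan or saline was injected subplantar. Paw volume was read by glass plethysmometer at 3 h. Edema = carrageenan-paw minus saline-paw volume; % inhibition vs vehicle; Student t-test.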

[14] = molecular target: T1, Prostaglandin G/H synthase 1 (Ovis aries) (UniProt P05979); conditions: 0.1 uM
T1 sequence (whole entry): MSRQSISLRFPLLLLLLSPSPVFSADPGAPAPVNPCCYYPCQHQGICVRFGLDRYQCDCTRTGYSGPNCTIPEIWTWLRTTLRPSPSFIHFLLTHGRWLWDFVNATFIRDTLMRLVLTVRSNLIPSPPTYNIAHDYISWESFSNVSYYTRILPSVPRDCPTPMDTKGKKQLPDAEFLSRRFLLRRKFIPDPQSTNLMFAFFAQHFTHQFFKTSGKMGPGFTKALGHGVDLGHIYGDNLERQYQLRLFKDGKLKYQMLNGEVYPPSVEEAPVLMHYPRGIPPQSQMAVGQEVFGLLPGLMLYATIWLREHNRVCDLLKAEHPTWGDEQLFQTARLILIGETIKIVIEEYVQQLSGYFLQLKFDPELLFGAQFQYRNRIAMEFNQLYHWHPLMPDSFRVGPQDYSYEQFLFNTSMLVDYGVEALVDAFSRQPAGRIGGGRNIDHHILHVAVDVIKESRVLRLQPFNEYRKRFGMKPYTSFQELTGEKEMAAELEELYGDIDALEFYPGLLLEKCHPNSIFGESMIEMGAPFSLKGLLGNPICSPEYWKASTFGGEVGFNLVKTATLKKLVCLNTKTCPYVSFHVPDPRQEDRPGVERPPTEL

Mus musculus [15] = assay: Analgesic activity in albino mouse assessed as inhibition of acetic acid-induced abdominal constriction at 100 umol/kg, po administered 1 hr before acetic acid challenge measured after 30 mins relative to control; type: functional; conditions: Abdomen; in short: as §5
[16] = Induction of NO release in 0.1 M Tris-HCl and 0.1 mM DTPA at pH 7.4 measured for 20 mins in presence of cysteine; type: physicochemical; conditions: buffer, pH 7.4, 20 min; in short: as §4
Rattus norvegicus [17] = assay: Antihyperalgesic activity against carrageenan-induced thermal hyperalgesia in Wistar rat assessed as latency of withdrawal response at 100 umol/kg, po administered 1 hr before carrageenan challenge measured after 30 to 240 mins by hot plate test; type: functional, organism-based
In short: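 Wistar rats of both sexes (150–200 g) dosed orally at 100 µmol/kg as suspension in 5% arabic gum in saline, vehicle controls. After 1 h, 1% carrageenan (1 mg/paw) or saline injected subplantar. Left hind paw withdrawal latency on hot plate at 51 ± 0.1 °C read at 0–240 min, 20 s cut-off. Δ latency = time-0 latency minus later latency; mean ± SEM, n = 8–10; Student t-test.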

HT-29 [18] = assay: Inhibition of TNFalpha-induced NF-kappaB activation expressed in human HT-29 cells coexpressing hrGFP at 400 uM after 24 hrs by propidium iodide staining-based flow cytometric analysis relative to control; type: cell-based; in short: as §1
HT-29 [19] = assay: Inhibition of NF-kappaB activation expressed in human HT-29 cells assessed as inhibition of TNFalpha-stimulated IL8 release at 400 uM after 24 hrs by flow cytometric analysis relative to control; type: cell-based; in short: as §2
Salmonella typhimurium [20] = assay: Induction of mutagenesis in Salmonella Typhimurium TA98 assessed as number of revertants at 3.1 to 250 ug/plate in presence of mouse liver S9 fraction; type: toxicity, organism-based; conditions: salmonella enterica subsp. enterica serovar typhimurium
In short: (§6)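 S. typhimurium TA98, plate incorporation on minimal glucose (Vogel-Bonner) agar. Compounds were in DMSO, dosed in triplicate with a top non-toxic dose of 250 or 350 µg/plate. Runs were without S9 (positive control 4-nitro-o-phenylenediamine, 20 µg/plate) or with 500 µL Aroclor-induced mouse liver S9 (positive control 2-aminofluorene, 10 µg/plate), plus a DMSO control. Revertants were counted manually; mutagenic means ≥2-fold spontaneous revertants at two consecutive doses.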

Salmonella typhimurium [21] = assay: Induction of mutagenesis in Salmonella Typhimurium TA98 assessed as number of revertants at 3.1 to 250 ug/plate in absence of mouse liver S9 fraction; type: toxicity, organism-based; conditions: salmonella enterica subsp. enterica serovar typhimurium; in short: as §6

Cc1nc2ccccn2c1C(=O)NN
NF-kappaB activation (% of TNF-alpha control) (HT-29 [1]): 111% | MNTC at 24 h [2]: 50 µM | pIC50 [3]: < 3.40 | Activity (HT-29 [4]): Non-toxic

O=C(O)c1ccc(/C=N/NC(=O)c2c(-c3ccccc3)no[n+]2[O-])cc1
NF-kappaB activation (% of TNF-alpha control) (HT-29 [1]): 115% | MNTC at 24 h [2]: 50 µM | inhibition (HT-29 [5]): 114% | pIC50 [3]: < 3.52 | Activity (HT-29 [4]): Non-toxic | inhibition (Glycine max): 53% | pIC50 [6]: 4.30 | Activity [7]: 0 nM/min

Cc1[nH]cnc1C(=O)N/N=C/c1c(-c2ccccc2)no[n+]1[O-]
inhibition (HT-29 [8]): 103% | MNTC at 24 h [2]: 200 µM | pIC50 [3]: < 3.40 | Activity (HT-29 [4]): Non-toxic

Cc1c(C(=O)N/N=C/c2ccccc2O)no[n+]1[O-]
NF-kappaB activity (% of TNF-alpha control) (HT-29 [9]): 55% | MNTC at 24 h [2]: 100 µM | pIC50 [3]: 3.61 | Activity (HT-29 [4]): Non-toxic | inhibition (Glycine max): 37% | solubility [10]: Insoluble

Cc1[nH]cnc1C(=O)N/N=C/c1no[n+]([O-])c1C
NF-kappaB activity (% of TNF-alpha control) (HT-29 [9]): 126% | MNTC at 24 h [2]: 100 µM | inhibition (HT-29 [11]): 103% | pIC50 [3]: < 3.40 | Activity (HT-29 [4]): Non-toxic | inhibition (Glycine max): 27% | solubility [10]: Insoluble

COc1ccc2c(c1)c(CC(=O)O)c(C)n2C(=O)c1ccc(Cl)cc1 [INDOMETHACIN]
inhibition in vivo at 100 µmol/kg (Mus musculus [12]): 44% | inhibition in vivo at 100 µmol/kg (Rattus norvegicus [13]): 61% | inhibition [14]: 49.7%

O=C(N/N=C/c1ccc2no[n+]([O-])c2c1)c1cccnc1
NF-kappaB activation (% of TNF-alpha control) (HT-29 [1]): 66% | MNTC at 24 h [2]: 50 µM | inhibition (HT-29 [5]): 29% | pIC50 [3]: 4.51 | Activity (HT-29 [4]): Non-toxic | inhibition in vivo at 100 µmol/kg (Mus musculus [15]): 35% | inhibition in vivo at 100 µmol/kg (Rattus norvegicus [13]): 0% | inhibition (Glycine max): 0% | Activity [16]: 0 nM/min | Activity [7]: 0.64 nM/min | Activity (Rattus norvegicus [17]): inactive

NNC(=O)c1ccc2c(c1)OCO2
NF-kappaB activation (% of TNF-alpha control) (HT-29 [1]): 118% | MNTC at 24 h [2]: 50 µM | pIC50 [3]: < 3.40 | Activity (HT-29 [4]): Non-toxic

Cc1c(/C=N/NC(=O)c2cccnc2)no[n+]1[O-] (mixture of isomers)
NF-kappaB activity (% of TNF-alpha control) (HT-29 [9]): 112% | MNTC at 24 h [2]: 100 µM | inhibition (HT-29 [11]): 105% | pIC50 [3]: < 3.40 | Activity (HT-29 [4]): Non-toxic | inhibition (Glycine max): 22% | solubility [10]: Insoluble

Cc1nc2ccccn2c1C(=O)N/N=C/c1c(-c2ccccc2)no[n+]1[O-]
NF-kappaB activity (GFP-positive cells), % of TNF-alpha control (HT-29 [18]): 32% | MNTC at 24 h [2]: 400 µM | inhibition (HT-29 [19]): 38% | pIC50 [3]: 4.25 | Activity (HT-29 [4]): Non-toxic | inhibition in vivo at 100 µmol/kg (Mus musculus [15]): 2% | inhibition in vivo at 100 µmol/kg (Mus musculus [12]): 14% | inhibition in vivo at 100 µmol/kg (Rattus norvegicus [13]): 18% | inhibition (Glycine max): 0% | Activity [16]: 0 nM/min | Activity [7]: 0 nM/min

Cc1c(C(=O)N/N=C/c2ccc(C(=O)O)cc2)no[n+]1[O-]
NF-kappaB activity (GFP-positive cells), % of TNF-alpha control (HT-29 [18]): 125% | MNTC at 24 h [2]: 400 µM | inhibition (HT-29 [19]): 53% | pIC50 [3]: < 3.40 | Activity (HT-29 [4]): Non-toxic | inhibition in vivo at 100 µmol/kg (Mus musculus [12]): 0% | inhibition in vivo at 100 µmol/kg (Rattus norvegicus [13]): 16% | inhibition (Glycine max): 74% | pIC50 [6]: 4.46 | Activity [16]: 1.04 nM/min | Activity [7]: 0.19 nM/min | Activity (Salmonella typhimurium [20]): Non-toxic | Activity (Salmonella typhimurium [21]): Non-toxic
